Test results taken from ChEMBL document CHEMBL2346559, “Optimization of benzoxazole-based inhibitors of Cryptosporidium parvum inosine 5'-monophosphate dehydrogenase” (J Med Chem, 2013).

Columns and labels:
Toxoplasma gondii [1] = assay: Antiparasitic activity against transgenic Toxoplasma gondii expressing Cryptosporidium parvum IMPDH; type: functional, organism-based
In short: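 Engineered T. gondii strain that depends on CpIMPDH for guanine nucleotide synthesis, run alongside the wild-type RH strain, whose native eukaryotic IMPDH also gauges host-cell cytotoxicity. Antiparasitic EC50 is the average of three independent determinations unless otherwise stated, with some values from two determinations.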

[2] = molecular target: T1, Inosine-5'-monophosphate dehydrogenase (Cryptosporidium parvum, UniProt Q8T6T2); assay: Inhibition of Cryptosporidium parvum N-terminal His6-tagged IMPDH-mediated NADH production expressed in Escherichia coli BL21(DE3) preincubated for 5 mins prior to substrate addition by fluorescence assay
T1 sequence (Q8T6T2 whole entry): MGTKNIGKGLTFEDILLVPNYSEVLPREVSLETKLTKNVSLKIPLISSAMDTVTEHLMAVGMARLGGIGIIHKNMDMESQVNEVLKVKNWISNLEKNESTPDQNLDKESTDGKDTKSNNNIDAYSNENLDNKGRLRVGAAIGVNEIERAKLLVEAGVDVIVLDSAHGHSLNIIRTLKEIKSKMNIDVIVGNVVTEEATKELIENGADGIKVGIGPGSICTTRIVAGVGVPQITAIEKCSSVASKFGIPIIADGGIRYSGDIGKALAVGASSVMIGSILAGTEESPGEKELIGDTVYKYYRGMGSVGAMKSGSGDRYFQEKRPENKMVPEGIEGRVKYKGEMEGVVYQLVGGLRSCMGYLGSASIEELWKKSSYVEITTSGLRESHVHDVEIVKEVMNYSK

[3] = molecular target: Inosine-5'-monophosphate dehydrogenase 2 (Homo sapiens, UniProt P12268); assay: Inhibition of human IMPDH2
Toxoplasma gondii [4] = assay: Antiparasitic activity against wild-type Toxoplasma gondii expressing eukaryotic IMPDH; type: functional, organism-based
Toxoplasma gondii [5] = assay: Selectivity ratio of EC50 for wild-type Toxoplasma gondii to EC50 for Toxoplasma gondii expressing Cryptosporidium parvum IMPDH; type: functional
[6] = molecular target: T1, Inosine-5'-monophosphate dehydrogenase; assay: Inhibition of Cryptosporidium parvum N-terminal His6-tagged IMPDH-mediated NADH production expressed in Escherichia coli BL21(DE3) preincubated for 5 mins prior to substrate addition by fluorescence assay in presence of BSA
In short: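 Same CpIMPDH fluorescence assay (10 nM enzyme, 300 μM NAD, 150 μM IMP, pH 8.0 Tris buffer, 25 °C, 5 min inhibitor preincubation), run with 0.05% fatty-acid-free BSA added to gauge nonspecific protein binding. Quadruplicate points; IC50 averaged over three determinations.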

[7] = Cytotoxicity against human HEK293 cells after 3 days by Alamar blue assay; type: cell-based; conditions: read-out: LD50
In short: (§1)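 Tested in parallel against HeLa, HEK293, COS and CHO cells. Viability was read as metabolic activity by alamarBlue and expressed as LD50.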

[8] = Cytotoxicity against African green monkey COS cells after 3 days by Alamar blue assay; type: cell-based; conditions: chlorocebus aethiops, read-out: LD50; in short: as §1
[9] = Cytotoxicity against human HeLa cells after 3 days by Alamar blue assay; type: cell-based; conditions: read-out: LD50; in short: as §1
[10] = Cytotoxicity against CHO cells after 3 days by Alamar blue assay; type: cell-based, Cricetulus griseus; conditions: chinese hamster, read-out: LD50; in short: as §1
Liver [11] = assay: Half life in mouse liver microsomes by LC/MS/MS analysis in presence of NADPH; type: ADME, Microsome
In short: (§2)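 Incubation with mouse liver microsomes at 37 °C, with and without NADPH. Percent of compound remaining measured at several time points; half-life from a fit to first-order decay.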

Liver [12] = assay: Half life in mouse liver microsomes by LC/MS/MS analysis; type: ADME, Microsome; in short: as §2
[13] = molecular target: T2, Inosine-5'-monophosphate dehydrogenase (Cryptosporidium parvum) (UniProt Q8T6T2)
T2 sequence (whole entry): T1 sequence (Q8T6T2 whole entry)

[14] = molecular target: T2, Inosine-5'-monophosphate dehydrogenase (Cryptosporidium parvum); remark: listed apart in the source

SMILES	EC50 (Toxoplasma gondii [1]) [µM]	IC50 [2] [µM]	IC50 [3] [µM]	EC50 (Toxoplasma gondii [4]) [µM]	Ratio EC50 (Toxoplasma gondii [5])	IC50 [6] [µM]	also measured
CC(Oc1cccc2ccccc12)C(=O)Nc1ccc2oc(-c3ccncc3)nc2c1 (stereo not given)	0.2	0.009	> 5	2.4	34	0.014	–
CC(NC(=O)c1ccc2oc(-c3ccncc3)nc2c1)c1ccccc1 (stereo not given)	–	> 5	> 5	–	–	–	–
CC(Cc1ccccc1)C(=O)Nc1ccc2oc(-c3ccncc3)nc2c1 (stereo not given)	–	> 5	> 5	–	–	–	–
COc1ccc(OC(C)C(=O)Nc2ccc3oc(-c4ccncc4)nc3c2)cc1 (stereo not given)	0.5	0.028	> 5	> 25	>50	0.034	CC50 at 72 h [7]: > 50 µM; CC50 at 72 h [8]: > 50 µM; CC50 at 72 h [9]: > 50 µM; CC50 at 72 h [10]: > 50 µM
CC(Oc1c(Cl)cccc1Cl)C(=O)Nc1ccc2oc(-c3ccncc3)nc2c1 (stereo not given)	–	> 5	> 5	–	–	–	–
C[C@@H](C(=O)Nc1ccc2oc(-c3ccncc3)nc2c1)c1cccc(Cl)c1Cl	–	0.06	> 5	–	–	–	t1/2 (Liver [11]): 25 min; t1/2 (Liver [12]): 130 min
C[C@H](Oc1cccc2ccccc12)C(=O)N(C)c1ccc2oc(-c3cncs3)nc2c1	–	> 5	> 5	–	–	–	–
CC(C(=O)Nc1ccc2oc(-c3ccncc3)nc2c1)c1ccccc1 (stereo not given)	2.5	0.12	> 5	5	–	0.13	–
C[C@H](Oc1cccc(Cl)c1Cl)C(=O)Nc1ccc2oc(-c3nccs3)nc2c1	0.3	0.017	> 5	2.2	7	0.03	–
C[C@H](Oc1cccc(Cl)c1Cl)C(=O)Nc1ccc2oc(-c3ccncc3)nc2c1	0.3	0.0012	> 5	5	16	0.0035	t1/2 (Liver [11]): 9 min; t1/2 (Liver [12]): 12 min
C[C@H](Nc1cccc(Cl)c1Cl)C(=O)Nc1ccc2oc(-c3ccncc3)nc2c1	–	0.0005	> 5	–	–	–	t1/2 (Liver [11]): 44 min; t1/2 (Liver [12]): 110 min; CC50 at 72 h [7]: > 50 µM; CC50 at 72 h [8]: > 50 µM; CC50 at 72 h [9]: > 50 µM; CC50 at 72 h [10]: > 50 µM
C[C@H](Oc1cccc2ccccc12)C(=O)Nc1ccc2oc(-c3ccc[nH]3)nc2c1	1	0.026	> 5	1.7	1.7	0.05	–
CC(Oc1ccccc1)c1cn(-c2ccc3oc(-c4cncs4)nc3c2)nn1 (stereo not given)	–	> 5	> 5	–	–	–	–
CC(C)C(Oc1cccc2ccccc12)C(=O)Nc1ccc2oc(-c3ccncc3)nc2c1 (stereo not given)	–	0.024	> 5	–	–	0.057	–
CC(Oc1ccccc1)C(=O)Nc1ccc2oc(-c3ccncc3)nc2c1 (stereo not given)	4	0.04	> 5	7	2	0.05	–
C[C@H](Oc1cccc(Cl)c1Cl)C(=O)Nc1cc(Cl)c2oc(-c3ccncc3)nc2c1	–	0.24	> 5	–	–	0.6	Kis [13]: 210 nM; Kis [14]: 150 nM
CC(C)(Oc1ccc(Cl)cc1)C(=O)Nc1ccc2oc(-c3ccncc3)nc2c1	–	> 5	> 5	–	–	–	–
CC(Oc1cccc(Cl)c1)C(=O)Nc1ccc2oc(-c3ccncc3)nc2c1 (stereo not given)	0.5	0.02	> 5	1.1	2	0.032	–
C[C@H](Oc1cccc(Cl)c1Cl)C(=O)Nc1ccc2nc(-c3cncs3)oc2c1	–	0.007	> 5	–	–	0.06	–
CC(Oc1ccc(Cl)cc1Cl)C(=O)Nc1ccc2oc(-c3ccccc3)nc2c1 (stereo not given)	–	> 5	> 5	–	–	–	–
CC(Oc1ccccc1)C(=O)Nc1ccc2nc(-c3ccncc3)[nH]c2c1 (stereo not given)	9	> 5	> 5	9	1	–	–

SMILES	EC50 (Toxoplasma gondii [1]) [µM]	IC50 [2] [µM]	IC50 [3] [µM]	EC50 (Toxoplasma gondii [4]) [µM]	Ratio EC50 (Toxoplasma gondii [5])	IC50 [6] [µM]	also measured
CC(Oc1ccc(Cl)c2ccccc12)C(=O)Nc1ccc2oc(-c3ccncc3)nc2c1 (stereo not given)	–	0.027	> 5	–	–	0.053	–
CC(Oc1ccc(Cl)cc1Cl)C(=O)Nc1ccc2oc(-c3ccccn3)nc2c1 (stereo not given)	–	0.21	> 5	–	–	0.8	–
CC(Oc1ccc(Cl)cc1Cl)C(=O)Nc1ccc2oc(-c3cccnc3)nc2c1 (stereo not given)	–	0.15	> 5	–	–	0.6	–
CC(Oc1ccc(Cl)cc1)C(=O)Nc1ccc2oc(-c3ccncc3)nc2c1 (stereo not given)	–	0.105	> 5	–	–	0.118	–
CC(Oc1cccc(Cl)c1Cl)C(=O)Nc1ccc2oc(-c3ccncc3)nc2c1 (stereo not given)	0.22	0.003	> 5	8	40	0.011	CC50 at 72 h [7]: > 50 µM; CC50 at 72 h [8]: > 50 µM; CC50 at 72 h [9]: > 50 µM; CC50 at 72 h [10]: > 50 µM
CC(Nc1cccc(Cl)c1Cl)C(=O)Nc1ccc2oc(-c3ccncc3)nc2c1 (racemic)	0.02	0.002	> 5	–	–	–	–
C[C@H](Oc1cccc(Cl)c1Cl)C(=O)Nc1cccc(NC(=O)c2ccncc2)c1	–	> 5	> 5	–	–	–	–
CC(Oc1ccc(Cl)c2ccccc12)C(=O)Nc1ccc2oc(-c3cncs3)nc2c1 (stereo not given)	2	0.028	> 5	5	3	0.07	–
C[C@H](C(=O)Nc1ccc2oc(-c3ccncc3)nc2c1)c1ccccc1	–	> 5	> 5	–	–	–	–
CC(Oc1cccc2ccccc12)C(=O)Nc1ccc2oc(-c3ncccn3)nc2c1 (stereo not given)	–	> 5	> 5	–	–	–	–
C[C@H](Oc1cccc(C(F)(F)F)c1Cl)C(=O)Nc1ccc2oc(-c3ccncc3)nc2c1	0.8	0.009	> 5	–	–	0.052	–
CC(Oc1ccccc1Cl)C(=O)Nc1ccc2oc(-c3ccncc3)nc2c1 (stereo not given)	0.9	0.019	> 5	3	3	0.05	CC50 at 72 h [7]: 12.5 µM; CC50 at 72 h [8]: > 50 µM; CC50 at 72 h [9]: > 50 µM; CC50 at 72 h [10]: > 50 µM
C[C@H](Oc1cccc2ccccc12)C(=O)Nc1ccc2oc(-c3ccncc3)nc2c1	0.4	–	> 5	2.2	5	0.008	t1/2 (Liver [11]): 30 min
C[C@H](Nc1cccc2ccccc12)C(=O)Nc1ccc2oc(-c3ccncc3)nc2c1	–	0.014	> 5	–	–	–	t1/2 (Liver [11]): 18 min; t1/2 (Liver [12]): 27 min
C[C@H](Oc1cccc(Cl)c1Cl)C(=O)Nc1ccc2oc(-c3cncs3)nc2c1	0.2	0.0014	> 5	3.3	15	0.0023	t1/2 (Liver [11]): 7 min; t1/2 (Liver [12]): 11 min
C[C@H](Oc1cccc(Cl)c1Cl)C(=O)Nc1ccc2nc(-c3ccncc3)oc2c1	0.02	0.0006	> 5	3	150	0.004	t1/2 (Liver [11]): 10 min; t1/2 (Liver [12]): 9 min; CC50 at 72 h [7]: > 50 µM; CC50 at 72 h [8]: > 50 µM; CC50 at 72 h [9]: > 50 µM; CC50 at 72 h [10]: > 50 µM
C[C@H](Oc1cccc([N+](=O)[O-])c1Cl)C(=O)Nc1ccc2oc(-c3ccncc3)nc2c1	0.19	0.0023	> 5	–	–	0.006	CC50 at 72 h [7]: > 50 µM; CC50 at 72 h [8]: > 50 µM; CC50 at 72 h [9]: > 50 µM; CC50 at 72 h [10]: > 50 µM
C[C@@H](Oc1cccc2ccccc12)C(=O)Nc1ccc2oc(-c3ccncc3)nc2c1	–	0.4	> 5	–	–	0.38	–
O=C(COc1ccc(Cl)cc1Cl)Nc1ccc2oc(-c3ccncc3)nc2c1	–	> 5	> 5	–	–	–	–
COc1cccc(O[C@@H](C)C(=O)Nc2ccc3oc(-c4ccncc4)nc3c2)c1OC	0.7	0.05	> 5	21	30	0.06	–
